The values that follow come from ChEMBL document CHEMBL4680093 (J Med Chem, 2016).

Data set [1] is described as follows: Toxicity in dog assessed as induction of abnormal changes in cardiovascular system up to 400 mg/kg, po. It is filed as organism-based, Canis lupus familiaris. Particulars: in vivo. The procedure, abridged: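 Dogs fitted with telemetry were given oral doses of up to 400 mg/kg. Cardiovascular and respiratory systems were monitored for abnormal changes.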
Data set [2] addresses 11-beta-hydroxysteroid dehydrogenase 1 (Mus musculus, UniProt P50172). Description: Inhibition of mouse 11beta-HSD1 expressed in microsomes. Further details: species or system Microsome. The procedure, abridged:
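HEK293 cell lysates (microsomal fractions) overexpressing human or mouse 11β-HSD1 were incubated with cortisone, a range of inhibitor concentrations and an NADPH regenerating system in sodium phosphate buffer at 37°C for 1 h. Cortisol in the supernatant was quantified by ELISA. Percent inhibition was fitted to a sigmoidal dose-response curve to give IC50.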

The target in data set [3] is Voltage-gated inwardly rectifying potassium channel KCNH2 (Homo sapiens, UniProt Q12809). Description: Inhibition of human ERG expressed in CHO cells by whole-cell patch clamp assay. It is filed as cell-based. The procedure, abridged: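 hERG channels stably expressed in CHO cells were recorded by whole-cell patch clamp, and an IC50 was estimated.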
Chain of Voltage-gated inwardly rectifying potassium channel KCNH2 (Q12809 whole entry): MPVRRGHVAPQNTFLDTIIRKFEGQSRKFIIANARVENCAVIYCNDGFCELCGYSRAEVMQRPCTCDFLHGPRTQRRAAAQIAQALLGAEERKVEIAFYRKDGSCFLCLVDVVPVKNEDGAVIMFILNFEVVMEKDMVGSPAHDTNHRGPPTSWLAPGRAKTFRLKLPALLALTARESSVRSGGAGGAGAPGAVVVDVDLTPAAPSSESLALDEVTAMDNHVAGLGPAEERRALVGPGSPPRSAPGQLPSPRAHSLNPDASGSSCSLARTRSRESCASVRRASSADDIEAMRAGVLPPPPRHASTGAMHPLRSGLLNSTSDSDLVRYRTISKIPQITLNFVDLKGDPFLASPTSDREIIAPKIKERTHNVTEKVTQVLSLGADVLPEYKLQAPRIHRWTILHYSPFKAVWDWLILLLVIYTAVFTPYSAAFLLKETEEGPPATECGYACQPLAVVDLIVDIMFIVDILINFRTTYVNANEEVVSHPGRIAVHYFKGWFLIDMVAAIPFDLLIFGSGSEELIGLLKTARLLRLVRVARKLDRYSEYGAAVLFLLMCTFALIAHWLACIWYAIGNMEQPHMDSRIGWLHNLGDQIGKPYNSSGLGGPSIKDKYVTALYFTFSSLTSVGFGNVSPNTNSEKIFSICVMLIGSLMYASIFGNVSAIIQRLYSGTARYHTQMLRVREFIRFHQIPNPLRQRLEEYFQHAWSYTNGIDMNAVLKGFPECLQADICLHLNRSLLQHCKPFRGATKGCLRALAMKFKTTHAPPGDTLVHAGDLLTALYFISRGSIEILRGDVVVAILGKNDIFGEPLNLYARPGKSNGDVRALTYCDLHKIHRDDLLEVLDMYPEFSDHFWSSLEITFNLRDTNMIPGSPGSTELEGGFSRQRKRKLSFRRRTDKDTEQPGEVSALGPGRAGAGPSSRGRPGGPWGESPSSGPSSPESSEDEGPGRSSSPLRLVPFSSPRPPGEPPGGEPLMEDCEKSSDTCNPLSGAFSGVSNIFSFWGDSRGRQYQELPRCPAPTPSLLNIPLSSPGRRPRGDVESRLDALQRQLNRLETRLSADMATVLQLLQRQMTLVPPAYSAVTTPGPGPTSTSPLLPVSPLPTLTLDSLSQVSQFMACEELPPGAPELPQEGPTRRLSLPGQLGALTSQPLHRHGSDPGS
(In general: The patch-clamp technique gives a direct electrical read-out from membranes.)

Data set [4] is described as follows: In-vivo inhibition of 11beta-HSD1 activity in C57BL/6 mouse liver assessed as reduction in cortisone to-cortisol conversion at 10 mg/kg, po measured after 6 hrs by ELISA. The conditions noted are these: C57BL/6, Liver. It is filed as functional. The method in brief: (§1)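 Male C57BL/6 mice dosed orally once at 3, 10 or 30 mg/kg in sterile water containing 0.5% methylcellulose and 1% Tween80, then sacrificed at 2 or 6 h. Liver and epididymal fat pads incubated ex vivo in culture medium containing cortisone. Cortisol formed was measured by ELISA and reported as % inhibition versus vehicle.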

The test system of another data set is Erythrocyte. Description: Genotoxicity in mouse erythrocytes by micronucleus test. It is filed as toxicity, cell-based.
Data set [5] can be described thus: Metabolic stability in mouse liver microsomes assessed as compound remaining after 30 mins. It is filed as ADME, Microsome. Particulars: read-out: Stabilty. On the technique in general: Liver microsomes are vesicles of endoplasmic reticulum, rich in cytochrome P450 enzymes.
Data set [6] can be described thus: Ratio of drug level in liver to plasma of mouse at 10 mg/kg, po measured after 2 hrs post dose. It is filed as ADME, organism-based. The method in brief:
(§2)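 C57BL/6 mice received a single oral dose of 10 mg/kg in 0.5% methylcellulose/1% Tween80. Animals were sacrificed 2 h post-dose. Compound was measured in brain, liver, adipose and plasma (nmol/g), and tissue/plasma ratios were calculated.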

Data set [7] is described as follows: Cmax in rat at 5 mg/kg, po. It is filed as ADME, organism-based. Further details: route oral, dose 5 mg/kg. Particulars: in vivo.
The nature of data set [8]: Ratio of unbound Cmax in mouse plasma at 10 mg/kg, po measured after 2 hrs post dose to IC50 for human ERG expressed in CHO cells. It is filed as ADME, organism-based. The conditions noted are these: in vivo.
A short description of data set [9]: Ratio of drug level in adipose tissue to plasma of mouse at 10 mg/kg, po measured after 2 hrs post dose. It is filed as ADME, organism-based. The method in brief:
as §2

A short description of data set [10]: AUC in mouse at 5 mg/kg, po. It is filed as ADME, organism-based. Further details: dose 5 mg/kg. The conditions noted are these: in vivo.
Data set [11] can be described thus: In-vivo inhibition of 11beta-HSD1 activity in C57BL/6 mouse epididymal fat assessed as reduction in cortisone to-cortisol conversion at 30 mg/kg, po measured after 6 hrs by ELISA. It is filed as functional. Particulars: C57BL/6, Epididymal fat pad. The procedure, abridged: as §1
(In general: In an ELISA, binding on a coated surface is turned into a signal by an enzyme label.)

In another data set the target is T1, Cytochrome P450 1A2 (Homo sapiens, UniProt P05177).
T1 sequence (P05177 whole entry): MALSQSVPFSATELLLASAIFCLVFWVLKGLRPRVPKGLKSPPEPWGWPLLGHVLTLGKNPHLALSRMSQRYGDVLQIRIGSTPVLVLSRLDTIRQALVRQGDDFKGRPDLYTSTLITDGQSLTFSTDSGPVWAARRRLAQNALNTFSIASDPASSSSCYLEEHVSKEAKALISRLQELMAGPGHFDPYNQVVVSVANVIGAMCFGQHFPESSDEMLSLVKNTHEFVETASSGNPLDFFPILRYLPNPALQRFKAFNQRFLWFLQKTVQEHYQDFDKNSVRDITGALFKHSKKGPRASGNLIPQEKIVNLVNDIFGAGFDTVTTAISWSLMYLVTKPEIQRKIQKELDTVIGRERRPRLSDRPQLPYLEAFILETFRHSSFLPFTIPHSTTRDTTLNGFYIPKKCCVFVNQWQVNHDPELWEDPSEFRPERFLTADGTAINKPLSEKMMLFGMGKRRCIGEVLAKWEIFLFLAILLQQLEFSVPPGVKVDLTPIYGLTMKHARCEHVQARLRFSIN
Description: Inhibition of CYP1A2 in pooled human liver microsomes using phenacetin as substrate in presence of NADPH incubated for 10 mins by LC-MS/MS analysis.

Data set [12] can be described thus: Oral bioavailability in dog at 4 mg/kg. The conditions noted are these: in vivo. It is filed as ADME, organism-based, Canis lupus familiaris. The procedure, abridged: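 Single-dose PK study. The iv dose was given in 10% hydroxypropyl-β-cyclodextrin and the oral dose in 0.5% methylcellulose/1% Tween80. Mouse and rat received 1 mg/kg iv and 5 mg/kg po. Dog received 0.5 mg/kg iv and 4 mg/kg po. CL, Vss, t1/2, AUC, Cmax, tmax and F were derived.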

Data set [13] can be described thus: In-vivo inhibition of 11beta-HSD1 activity in C57BL/6 mouse liver assessed as reduction in cortisone to-cortisol conversion at 3 mg/kg, po measured after 2 hrs by ELISA. It is filed as functional. The conditions noted are these: C57BL/6, Liver. The procedure, abridged: as §1
The nature of data set [14]: Toxicity in male mouse during 4-week repeated once daily oral-dose toxicity study. Particulars: in vivo, time 4 weeks. The procedure, abridged:
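Mice of both sexes were dosed orally once daily for 4 weeks at 40, 100, 250 and 625 mg/kg. Toxicity was assessed and the NOAEL determined.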

Data set [15] can be described thus: In-vivo inhibition of 11beta-HSD1 activity in C57BL/6 mouse epididymal fat assessed as reduction in cortisone to-cortisol conversion at 3 mg/kg, po measured after 6 hrs by ELISA. It is filed as functional. The conditions noted are these: C57BL/6, Epididymal fat pad. The method in brief:
as §1

Data set [16] in a line: Reduction in nonfasting blood glucose level in C57BL/6-Lep^ob (ob/ob) mouse at 20 mg/kg, po dosed once daily for 25 days and co-treated with 300 mg/kg. po QD for 25 days metformin relative to control. Also noted: scale not given: the % may be the effect or the level left. Particulars: time 25 day.
The nature of data set [17]: In-vivo inhibition of 11beta-HSD1 activity in C57BL/6 mouse epididymal fat assessed as reduction in cortisone to-cortisol conversion at 30 mg/kg, po measured after 2 hrs by ELISA. It is filed as functional. Particulars: C57BL/6, Epididymal fat pad. The procedure, abridged:
as §1

In data set [18] the target is T2, Nuclear receptor subfamily 1 group I member 2 (Homo sapiens, UniProt O75469).
T2 sequence (O75469 whole entry): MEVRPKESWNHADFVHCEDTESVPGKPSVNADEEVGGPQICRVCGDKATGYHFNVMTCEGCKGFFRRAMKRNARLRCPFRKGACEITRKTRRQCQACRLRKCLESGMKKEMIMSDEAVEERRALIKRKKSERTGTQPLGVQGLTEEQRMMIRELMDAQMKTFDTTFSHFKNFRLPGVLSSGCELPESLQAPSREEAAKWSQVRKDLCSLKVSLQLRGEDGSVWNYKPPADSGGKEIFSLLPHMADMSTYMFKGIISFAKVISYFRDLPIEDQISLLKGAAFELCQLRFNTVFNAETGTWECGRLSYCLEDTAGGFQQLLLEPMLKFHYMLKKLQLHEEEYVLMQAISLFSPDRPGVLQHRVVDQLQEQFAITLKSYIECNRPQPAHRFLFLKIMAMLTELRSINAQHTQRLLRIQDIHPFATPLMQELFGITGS
The data set can be described thus: Activation of PXR (unknown origin) at 10 uM relative to rifampicin. It is filed as ADME.

Data set [19] in a line: Genotoxicity in Salmonella typhimurium by reverse mutation assay. Particulars: salmonella enterica subsp. enterica serovar typhimurium. It is filed as toxicity.

Chain of 11-beta-hydroxysteroid dehydrogenase 1 (P50172 whole entry): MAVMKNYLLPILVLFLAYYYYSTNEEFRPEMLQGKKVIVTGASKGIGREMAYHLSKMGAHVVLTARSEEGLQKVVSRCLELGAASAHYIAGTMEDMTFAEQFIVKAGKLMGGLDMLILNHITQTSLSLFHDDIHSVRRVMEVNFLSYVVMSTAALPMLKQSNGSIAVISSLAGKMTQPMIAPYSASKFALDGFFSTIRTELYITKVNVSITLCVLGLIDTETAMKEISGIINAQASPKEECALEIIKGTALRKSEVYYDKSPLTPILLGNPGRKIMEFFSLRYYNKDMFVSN

The term IC50 denotes the concentration that gives 50% inhibition. What is called inhibition in vivo is the share of the control response that was lost under treatment. The term Kp denotes tissue or fluid exposure divided by exposure in the circulation. Usually Cmax stands for the peak of the concentration-time curve. By AUC is commonly meant concentration integrated over time. The bioavailability is the share of a dose that reaches the circulation, judged against a reference dose that is usually intravenous. As a reminder, the NOAEL is the highest dose or exposure tested at which no adverse effect was seen. Take `C[C@@H]1CN(c2ccc(S(C)(=O)=O)cc2F)CCN1c1nccc(C(=O)NC2C3CC4CC2CC(O)(C4)C3)n1` (stereo partly specified): the Activity entry is on record as “Non-Toxic” in data set [1]; “Non-Toxic” with Erythrocyte; 33% in data set [16]; 0% in data set [18]; “Non-Toxic” in data set [19]. Besides, the values for the IC50 (in data set [2]; in data set [3]; on Cytochrome P450 1A2) were 0.0016 µM, 8 µM and over 10 µM, respectively. Besides, the inhibition in vivo at 10 mg/kg in data set [4] is 87%. In data set [5], the remaining at 0.5 h worked out at 98%. In addition, the results for the Kp at 2 h in [6] and in data set [9] were 2.94 and 0.62, respectively. The molecule also displayed a peak concentration (Cmax) in [7] of 1020 ng/mL. For the same molecule, the Ratio in data set [8] is given as over 30. This molecule also returned an AUC in [10] of 11300 ng·h/mL. Besides, the inhibition in vivo at 30 mg/kg in data set [11] is 93%; in [17], 92%. Besides, the bioavailability in data set [12] amounted to 98%. Moreover, the inhibition in vivo at 3 mg/kg turned out to be 74% in data set [13] and 84% in data set [15]. In data set [14], this molecule registered an NOAEL at 672 h of 625 mg/kg.
